# Experimental data reported in ChEMBL document CHEMBL4622977, “A CNS-Targeting Prodrug Strategy for Nuclear Receptor Modulators” (J Med Chem, 2020).
# Active and inactive are the calls of the source. The calls are words filed in the database; no cut-off is given here.
# Assays:
# [1] = AUC (0.5 to 6 hrs) in C57BL/6 mouse serum assessed as GW3965 level at 9.14 umol/kg, ip by LC-MS/MS analysis; assay type: ADME, organism-based; parameters: time 0.5-6 hr, dose 9.14 umol/kg, route intraperitoneal; settings: in vivo
# Summary of the method: (§1)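 Male wild-type C57BL/6 mice (8−10 weeks, n=3 per time point) received parent drug or equimolar prodrug at […] i.p. in DMSO. Brain and serum were collected at 0.5, 2 and 6 h. Parent acid was quantified by LC-MS/MS against vehicle-tissue standard curves with d₆-sobetirome internal standard. AUC0.5–6 h was computed from the time course; mean ± SEM.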
# [2] = AUC (0.5 to 6 hrs) in C57BL/6 mouse brain assessed as GW3965 level at 9.14 umol/kg, ip by LC-MS/MS analysis; assay type: ADME, organism-based; parameters: dose 9.14 umol/kg, time 0.5-6 hr, route intraperitoneal; settings: in vivo, BLD = below limit of detection; summary of the method: as §1
# [3] = Prodrug conversion in C57BL/6 mouse brain assessed as GW3965 level at 9.14 umol/kg, ip measured after 1 hr in presence of FAAH inhibitor PF-3845 by LC-MS/MS analysis; assay type: ADME, organism-based; settings: in vivo
# Summary of the method: (§2)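 Male C57BL/6 mice (n=3) received PF-3845 at 1 mg/kg i.p., then prodrug at […] i.p. 1 h later; comparators received prodrug alone. Vehicle was DMSO. Whole brain was taken 1 h after prodrug and homogenized in water with d₆-sobetirome internal standard. It was extracted with EtOAc/MeCN and parent acid was measured by LC-MS/MS; mean ± SEM, 2-tailed unpaired t test.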
# Mus musculus [4] = assay: In vivo agonist activity at RAR in C57BL/6 mouse assessed upregulation of Adam10 gene expression in brain at 9.14 umol/kg, ip administered once daily for 7 days by Trizol reagent based RT-qPCR analysis; assay type: functional, organism-based
# Summary of the method: (§3)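 Male C57BL/6 mice (n=5) were dosed once daily for 7 days i.p. with parent drug at […], equimolar prodrug, or vehicle. The vehicle was 1:1:8 Kolliphor:NMP:water. Target gene expression was compared between groups per tissue by 2-tailed unpaired t test.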
# [5] = Hepatotoxicity in C57BL/6 mouse assessed effect on Rarres2 gene expression at 9.14 umol/kg, ip administered once daily for 7 days by Trizol reagent based RT-qPCR analysis; settings: in vivo, 168 h
# [6] = Brain to serum concentration ratio, Kp of the compound in C57BL/6 mouse assessed as tazarotenic acid level at 9.14 umol/kg, ip by LC-MS/MS analysis; assay type: ADME, organism-based
# Summary of the method: (§4)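 Brain-to-serum ratio Kp was calculated from brain and serum parent-drug AUC0.5–6 h (ng/g*h). These AUCs came from male C57BL/6 mice (n=3 per time point) given parent drug or equimolar prodrug at […] i.p. in DMSO, sampled at 0.5, 2 and 6 h. Parent acid was quantified by LC-MS/MS with d₆-sobetirome internal standard.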
# [7] = AUC (0.5 to 6 hrs) in C57BL/6 mouse serum assessed as tazarotenic acid level at 9.14 umol/kg, ip by LC-MS/MS analysis; assay type: ADME, organism-based; parameters: time lower 0.5 hr, dose 9.14 umol/kg, time upper 6 hr, route intraperitoneal; settings: in vivo; summary of the method: as §1
# [8] = AUC (0.5 to 6 hrs) in C57BL/6 mouse brain assessed as tazarotenic acid level at 9.14 umol/kg, ip by LC-MS/MS analysis; assay type: ADME, organism-based; parameters: time lower 0.5 hr, dose 9.14 umol/kg, time upper 6 hr, route intraperitoneal; settings: in vivo; summary of the method: as §1
# [9] = Prodrug conversion in C57BL/6 mouse brain assessed as tazarotenic acid level at 9.14 umol/kg, ip measured after 1 hr in presence of FAAH inhibitor PF-3845 by LC-MS/MS analysis; assay type: ADME, organism-based; settings: in vivo; summary of the method: as §2
# [10] = AUC (0.5 to 6 hrs) in C57BL/6 mouse serum assessed as bexarotene level at 9.14 umol/kg, ip by LC-MS/MS analysis; assay type: ADME, organism-based; parameters: dose 9.14 umol/kg, time 0.5-6 hr, route intraperitoneal; settings: in vivo; summary of the method: as §1
# [11] = AUC (0.5 to 6 hrs) in C57BL/6 mouse brain assessed as bexarotene level at 9.14 umol/kg, ip by LC-MS/MS analysis; assay type: ADME, organism-based; parameters: dose 9.14 umol/kg, time 0.5-6 hr, route intraperitoneal; settings: in vivo, BLD = below limit of detection; summary of the method: as §1
# [12] = Prodrug conversion in C57BL/6 mouse brain assessed as bexarotene level at 9.14 umol/kg, ip measured after 1 hr in presence of FAAH inhibitor PF-3845 by LC-MS/MS analysis; assay type: ADME, organism-based; settings: in vivo; summary of the method: as §2
# [13] = Brain to serum concentration ratio, Kp of the compound in C57BL/6 mouse assessed as GW501516 level at 9.14 umol/kg, ip by LC-MS/MS analysis; assay type: ADME, organism-based; summary of the method: as §4
# [14] = AUC (0.5 to 6 hrs) in C57BL/6 mouse serum assessed as GW501516 level at 9.14 umol/kg, ip by LC-MS/MS analysis; assay type: ADME, organism-based; parameters: dose 9.14 umol/kg, time upper 6 hr, time lower 0.5 hr, route intraperitoneal; settings: in vivo; summary of the method: as §1
# [15] = Prodrug conversion in C57BL/6 mouse brain assessed as GW501516 level at 9.14 umol/kg, ip measured after 1 hr in presence of FAAH inhibitor PF-3845 by LC-MS/MS analysis; assay type: ADME, organism-based; settings: in vivo; summary of the method: as §2
# [16] = AUC (0.5 to 6 hrs) in C57BL/6 mouse brain assessed as GW501516 level at 9.14 umol/kg, ip by LC-MS/MS analysis; assay type: ADME, organism-based; parameters: time 0.5-6 hr, dose 9.14 umol/kg, route intraperitoneal; settings: in vivo; summary of the method: as §1
# [17] = Renal toxicity in C57BL/6 mouse assessed effect on Fasn gene expression in kidney at 9.14 umol/kg, ip administered once daily for 7 days by Trizol reagent based RT-qPCR analysis; assay type: organism-based; settings: in vivo, 168 h; summary of the method: as §3
# [18] = AUC (0.5 to 6 hrs) in C57BL/6 mouse brain assessed as tesaglitazar level at 9.14 umol/kg, ip by LC-MS/MS analysis; assay type: ADME, organism-based; parameters: time upper 6 hr, dose 9.14 umol/kg, time lower 0.5 hr, route intraperitoneal; settings: in vivo; summary of the method: as §1
# Mus musculus [19] = assay: In vivo agonist activity at PPAR in C57BL/6 mouse assessed upregulation of Pgc1-alpha gene expression at 9.14 umol/kg, ip administered once daily for 7 days by Trizol reagent based RT-qPCR analysis; assay type: functional, organism-based; summary of the method: as §3
# [20] = Prodrug conversion in C57BL/6 mouse brain assessed as tesaglitazar level at 9.14 umol/kg, ip measured after 1 hr in presence of FAAH inhibitor PF-3845 by LC-MS/MS analysis; assay type: ADME, organism-based; settings: in vivo; summary of the method: as §2
# [21] = AUC (0.5 to 6 hrs) in C57BL/6 mouse serum assessed as tesaglitazar level at 9.14 umol/kg, ip by LC-MS/MS analysis; assay type: ADME, organism-based; parameters: time lower 0.5 hr, dose 9.14 umol/kg, time upper 6 hr, route intraperitoneal; settings: in vivo; summary of the method: as §1
# [22] = Brain to serum concentration ratio, Kp of the compound in C57BL/6 mouse assessed as tesaglitazar level at 9.14 umol/kg, ip by LC-MS/MS analysis; assay type: ADME, organism-based; summary of the method: as §4
# [23] = AUC (0.5 to 6 hrs) in C57BL/6 mouse brain assessed as [4-(4-hydroxy-3-iodophenoxy)-3,5-diiodophenyl]acetic acid level at 9.14 umol/kg, ip by LC-MS/MS analysis; assay type: ADME, organism-based; parameters: dose 9.14 umol/kg, time upper 6 hr, time lower 0.5 hr, route intraperitoneal; settings: in vivo; summary of the method: as §1
# [24] = Brain to serum concentration ratio, Kp of the compound in C57BL/6 mouse assessed as [4-(4-hydroxy-3-iodophenoxy)-3,5-diiodophenyl]acetic acid level at 9.14 umol/kg, ip by LC-MS/MS analysis; assay type: ADME, organism-based; summary of the method: as §4
# [25] = Prodrug conversion in C57BL/6 mouse brain assessed as [4-(4-hydroxy-3-iodophenoxy)-3,5-diiodophenyl]acetic acid level at 9.14 umol/kg, ip measured after 1 hr in presence of FAAH inhibitor PF-3845 by LC-MS/MS analysis; assay type: ADME, organism-based; settings: in vivo; summary of the method: as §2
# [26] = AUC (0.5 to 6 hrs) in C57BL/6 mouse serum assessed as [4-(4-hydroxy-3-iodophenoxy)-3,5-diiodophenyl]acetic acid level at 9.14 umol/kg, ip by LC-MS/MS analysis; assay type: ADME, organism-based; parameters: dose 9.14 umol/kg, time 0.5-6 hr, route intraperitoneal; settings: in vivo; summary of the method: as §1
# [27] = AUC (0.5 to 6 hrs) in C57BL/6 mouse serum assessed as 2-(4-(4-hydroxy-3-isopropyl-5-((4-nitrophenyl)ethynyl)-benzyl)-3,5-dimethylphenoxy)acetic acid level at 9.14 umol/kg, ip by LC-MS/MS analysis; assay type: ADME, organism-based; parameters: time 0.5-6 hr, dose 9.14 umol/kg, route intraperitoneal; settings: in vivo; summary of the method: as §1
# [28] = Prodrug conversion in C57BL/6 mouse brain assessed as 2-(4-(4-hydroxy-3-isopropyl-5-((4-nitrophenyl)ethynyl)-benzyl)-3,5-dimethylphenoxy)acetic acid level at 9.14 umol/kg, ip measured after 1 hr in presence of FAAH inhibitor PF-3845 by LC-MS/MS analysis; assay type: ADME, organism-based; settings: in vivo; summary of the method: as §2
# [29] = AUC (0.5 to 6 hrs) in C57BL/6 mouse brain assessed as 2-(4-(4-hydroxy-3-isopropyl-5-((4-nitrophenyl)ethynyl)-benzyl)-3,5-dimethylphenoxy)acetic acid level at 9.14 umol/kg, ip by LC-MS/MS analysis; assay type: ADME, organism-based; parameters: time upper 6 hr, time lower 0.5 hr, dose 9.14 umol/kg, route intraperitoneal; settings: in vivo; summary of the method: as §1
# [30] = Brain to serum concentration ratio, Kp of the compound in C57BL/6 mouse assessed as 2-(4-(4-hydroxy-3-isopropyl-5-((4-nitrophenyl)ethynyl)-benzyl)-3,5-dimethylphenoxy)acetic acid level at 9.14 umol/kg, ip by LC-MS/MS analysis; assay type: ADME, organism-based; summary of the method: as §4
# [31] = mouse, in vivo, ip
# in vivo = settings: C57BL/6, mouse, brain/serum, ip, 9.14 umol/kg
# [32] = AUC (0.5 to 6 hrs) in C57BL/6 mouse serum at 9.14 umol/kg, ip by LC-MS/MS analysis; assay type: ADME, organism-based; parameters: time upper 6 hr, dose 9.14 umol/kg, time lower 0.5 hr, route intraperitoneal; settings: in vivo; summary of the method: as §1
compound,measurement,setting,value
CNC(=O)Cc1cccc(OCCCN(Cc2cccc(C(F)(F)F)c2Cl)CC(c2ccccc2)c2ccccc2)c1,AUC,[1],155.4 ng·h/g
same,AUC,[2],Bld
same,Drug metabolism,[3],Metabolite_Notdetected
CNC(=O)c1ccc(C#Cc2ccc3c(c2)C(C)(C)CCS3)nc1,Activity,Mus musculus [4],Active
same,Activity,[5],Non-Toxic
same,Kp,[6],2.03
same,AUC,[7],51.34 ng·h/g
same,AUC,[8],104 ng·h/g
same,Drug metabolism,[9],Metabolite_Notdetected
C=C(c1ccc(C(=O)NC)cc1)c1cc2c(cc1C)C(C)(C)CCC2(C)C,AUC,[10],4.933 ng·h/g
same,AUC,[11],Bld
same,Drug metabolism,[12],Metabolite_Notdetected
CNC(=O)COc1ccc(SCc2sc(-c3ccc(C(F)(F)F)cc3)nc2C)cc1C,Kp,[13],0.054
same,AUC,[14],2705 ng·h/g
same,Drug metabolism,[15],Metabolite_Detected
same,AUC,[16],146.3 ng·h/g
CCO[C@@H](Cc1ccc(OCCc2ccc(OS(C)(=O)=O)cc2)cc1)C(=O)NC,Activity,[17],Non-Toxic
same,AUC,[18],21.9 ng·h/g
same,Activity,Mus musculus [19],Active
same,Drug metabolism,[20],Metabolite_Notdetected
same,AUC,[21],374.1 ng·h/g
same,Kp,[22],0.06
CNC(=O)Cc1cc(I)c(Oc2ccc(O)c(I)c2)c(I)c1,AUC,[23],155.8 ng·h/g
same,Kp,[24],0.039
same,Drug metabolism,[25],Metabolite_Detected
same,AUC,[26],4020 ng·h/g
CNC(=O)COc1cc(C)c(Cc2cc(C#Cc3ccc([N+](=O)[O-])cc3)c(O)c(C(C)C)c2)c(C)c1,AUC,[27],49.5 ng·h/g
same,Drug metabolism,[28],Metabolite_Notdetected
same,AUC,[29],73.8 ng·h/g
same,Kp,[30],1.5
Cc1cc(OCC(=O)O)cc(C)c1Cc1cc(C#Cc2ccc([N+](=O)[O-])cc2)c(O)c(C(C)C)c1,AUC,[31],11.9 ng·h/g
same,Kp,in vivo,0.016
same,AUC,[32],756.9 ng·h/g
